Data set [1] concerns Rattus norvegicus. Nature of the data set: Anticonvulsant activity in Sprague-Dawley albino rat assessed as protection against subcutaneous pentylenetetrazole-induced seizures at 50 mg/kg, po after 4 hrs. Also noted: dose 50 mg/kg. In kind it is functional, organism-based. The essentials:
(§1)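 Male Sprague-Dawley albino rats (100–150 g), groups of 4. Oral suspension in 0.5% methylcellulose/water. Protection assessed by maximal electroshock or subcutaneous pentylenetetrazole; motor impairment by rotorod. Time points 0.25–4 h. Value is protected (or toxic)/tested animals.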

Data set [2] deals with Mus musculus. Briefly: Anticonvulsant activity in F1 albino mouse assessed as protection against subcutaneous pentylenetetrazole-induced seizures at 300 mg/kg, ip after 0.25 hrs. The format is functional, organism-based. Also noted: dose 300 mg/kg. The essentials:
(§2)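 Male albino F-1 mice (18–25 g), groups of 1–5 (rotorod 2–8). Compound given ip as a suspension in 0.5% methylcellulose at 30, 100 and 300 mg/kg. Seizures by maximal electroshock or subcutaneous pentylenetetrazole; neurotoxicity by rotorod. Read at 0.5 and 4 h, with some at 0.25, 1 and 2 h. Value is the minimum active dose, with protected (or toxic)/tested animals.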

Data set [3] addresses Adenosine receptor A2a (Rattus norvegicus, UniProt P30543). Briefly: Displacement of [3H]MSX-2 from adenosine A2A receptor in rat brain striatal membrane. The format is cell membranes.
The target in data set [4] is T1, Adenosine receptor A3 (Homo sapiens) (UniProt P0DMS8).
T1 sequence (whole entry): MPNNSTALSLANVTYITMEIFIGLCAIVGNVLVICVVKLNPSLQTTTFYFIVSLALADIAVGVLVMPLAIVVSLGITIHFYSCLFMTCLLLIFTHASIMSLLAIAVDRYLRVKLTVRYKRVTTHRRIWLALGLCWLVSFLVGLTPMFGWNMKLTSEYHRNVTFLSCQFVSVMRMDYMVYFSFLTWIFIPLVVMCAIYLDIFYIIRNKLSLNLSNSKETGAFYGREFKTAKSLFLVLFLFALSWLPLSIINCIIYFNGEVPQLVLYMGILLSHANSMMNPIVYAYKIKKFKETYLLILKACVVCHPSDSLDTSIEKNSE
Nature of the data set: Displacement of [3H]PSB-11 from human recombinant adenosine A3 receptor expressed in CHO cells at 10 uM. In kind it is cell-based. The gist of the method: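 CHO cell membranes expressing the human receptor. Radioligands: A1 [3H]CCPA; A2B [3H]ZM241385 or [3H]PSB-603; A3 [3H]PSB-11. […] Potent compounds run at 6–7 concentrations spanning 3 orders of magnitude; Ki ± SEM.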

The test system of data set [5] is Rattus norvegicus. Nature of the data set: Anticonvulsant activity in Sprague-Dawley albino rat assessed as protection against maximal electroshock-induced seizures at 30 mg/kg, po after 0.5 hrs. The format is functional, organism-based. Also on record: dose 30 mg/kg. The essentials:
as §1

In data set [6] the test system is Rattus norvegicus. Briefly: Anticonvulsant activity in Sprague-Dawley albino rat assessed as protection against subcutaneous pentylenetetrazole-induced seizures at 50 mg/kg, po after 0.5 hrs. In kind it is functional, organism-based. Also on record: dose 50 mg/kg. The essentials:
as §1

In data set [7] the test system is Mus musculus. Briefly: Anticonvulsant activity in F1 albino mouse assessed as protection against maximal electroshock-induced seizures at 100 mg/kg, ip after 0.25 hrs. Also on record: dose 100 mg/kg. The format is functional, organism-based. The gist of the method: as §2
In data set [8] the test system is Mus musculus. Nature of the data set: Anticonvulsant activity in F1 albino mouse assessed as protection against subcutaneous pentylenetetrazole-induced seizures at 300 mg/kg, ip after 4 hrs. The format is functional, organism-based. Also noted: dose 300 mg/kg. The gist of the method: as §2
In data set [9] the test system is Mus musculus. Briefly: Anticonvulsant activity in F1 albino mouse assessed as protection against subcutaneous pentylenetetrazole-induced seizures at 300 mg/kg, ip after 1 hr. In kind it is functional, organism-based. Also on record: dose 300 mg/kg. The essentials: as §2
Data set [10] deals with Rattus norvegicus. Briefly: Anticonvulsant activity in Sprague-Dawley albino rat assessed as protection against maximal electroshock-induced seizures at 30 mg/kg, po after 2 hrs. In kind it is functional, organism-based. Also noted: dose 30 mg/kg. The gist of the method: as §1
In data set [11] the target is T2, Adenosine receptor A1 (Rattus norvegicus, UniProt P25099).
T2 sequence (P25099 whole entry): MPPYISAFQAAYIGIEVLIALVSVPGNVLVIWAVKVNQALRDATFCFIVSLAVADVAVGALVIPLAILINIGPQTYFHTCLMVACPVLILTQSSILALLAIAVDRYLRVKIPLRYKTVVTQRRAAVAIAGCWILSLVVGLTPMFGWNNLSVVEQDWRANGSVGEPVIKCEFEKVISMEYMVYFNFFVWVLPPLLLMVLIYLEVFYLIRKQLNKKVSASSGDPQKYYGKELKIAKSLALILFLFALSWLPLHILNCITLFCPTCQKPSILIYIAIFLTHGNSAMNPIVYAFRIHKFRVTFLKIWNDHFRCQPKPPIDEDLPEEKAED
Nature of the data set: Displacement of [3H]CCPA from adenosine A1 receptor in rat brain cortical membrane. In kind it is cell membranes.

Data set [12] relates to Mus musculus. Briefly: Neurotoxicity in F1 albino mouse assessed as minimal motor impairment at 300 mg/kg, ip after 0.25 hrs by rotorod test. In kind it is toxicity, organism-based. Also noted: dose 300 mg/kg, route intraperitoneal. The following applies: in vivo. The essentials:
as §2

Data set [13] relates to Rattus norvegicus. Nature of the data set: Anticonvulsant activity in Sprague-Dawley albino rat assessed as protection against subcutaneous pentylenetetrazole-induced seizures at 50 mg/kg, po after 2 hrs. In kind it is functional, organism-based. Also on record: dose 50 mg/kg. The essentials:
as §1

The subject of data set [14] is Rattus norvegicus. Nature of the data set: Anticonvulsant activity in Sprague-Dawley albino rat assessed as protection against maximal electroshock-induced seizures at 30 mg/kg, po after 4 hrs. In kind it is functional, organism-based. Also on record: dose 30 mg/kg. The essentials: as §1
Data set [15] deals with T3, Adenosine receptor A3 (Homo sapiens, UniProt P0DMS8).
T3 sequence (P0DMS8 whole entry): T1 sequence (whole entry)
Nature of the data set: Displacement of [3H]PSB-11 from human recombinant adenosine A3 receptor expressed in CHO cells. In kind it is cell-based.

Data set [16] concerns Rattus norvegicus. Briefly: Anticonvulsant activity in Sprague-Dawley albino rat assessed as protection against subcutaneous pentylenetetrazole-induced seizures at 50 mg/kg, po after 1 hr. In kind it is functional, organism-based. Also on record: dose 50 mg/kg. The gist of the method: as §1
The target in data set [17] is T4, Adenosine receptor A1 (Homo sapiens, UniProt P30542).
T4 sequence (P30542 whole entry): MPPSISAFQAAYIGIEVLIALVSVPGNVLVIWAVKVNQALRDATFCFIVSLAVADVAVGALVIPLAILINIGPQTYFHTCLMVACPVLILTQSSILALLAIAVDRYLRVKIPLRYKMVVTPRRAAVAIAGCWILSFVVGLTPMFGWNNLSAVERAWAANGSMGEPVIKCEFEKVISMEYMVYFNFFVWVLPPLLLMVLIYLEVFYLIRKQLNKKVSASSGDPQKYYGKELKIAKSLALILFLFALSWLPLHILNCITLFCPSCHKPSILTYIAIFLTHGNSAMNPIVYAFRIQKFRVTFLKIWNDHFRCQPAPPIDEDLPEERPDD
Briefly: Displacement of [3H]CCPA from human recombinant adenosine A1 receptor expressed in CHO cells. In kind it is cell-based.

Data set [18] has as its system Mus musculus. Nature of the data set: Neurotoxicity in F1 albino mouse assessed as minimal motor impairment at 300 mg/kg, ip after 4 hrs by rotorod test. In kind it is toxicity, organism-based. Also on record: dose 300 mg/kg, route intraperitoneal. To be noted: in vivo. The gist of the method:
as §2

The species named for data set [19] is Rattus norvegicus. Briefly: Selectivity ratio of Ki for adenosine A1 receptor in rat brain cortical membrane to Ki for adenosine A2A receptor in rat brain striatal membrane. In kind it is cell membranes. The gist of the method:
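Ki ratios from radioligand competition binding. Rat A1 used brain cortical membranes and rat A2A used brain striatal membranes. Human A1 and A2A used membranes of CHO cells expressing the receptors. A1 radioligand [³H]CCPA; A2A radioligand [³H]MSX-2. Potent compounds were tested at 6–7 concentrations spanning 3 orders of magnitude.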

Data set [20] has as its system Rattus norvegicus. Briefly: Neurotoxicity in Sprague-Dawley albino rat assessed as minimal motor impairment at 30 mg/kg, po after 0.25 hrs by rotorod test. In kind it is toxicity, organism-based. Also on record: dose 30 mg/kg, route oral. To be noted: in vivo. The essentials:
as §1

Data set [21] deals with Mus musculus. Briefly: Neurotoxicity in F1 albino mouse assessed as minimal motor impairment at 300 mg/kg, ip after 0.5 hrs by rotorod test. Also on record: dose 300 mg/kg, route intraperitoneal. To be noted: in vivo. In kind it is toxicity, organism-based. The essentials: as §2
For data set [22], the system named is Mus musculus. Briefly: Anticonvulsant activity in F1 albino mouse assessed as protection against maximal electroshock-induced seizures at 300 mg/kg, ip after 0.5 hrs. In kind it is functional, organism-based. Also on record: dose 300 mg/kg. The essentials: as §2
Data set [23] has as its target Adenosine receptor A2a (Homo sapiens, UniProt P29274). Nature of the data set: Displacement of [3H]MSX-2 from human recombinant adenosine A2A receptor expressed in CHO cells. In kind it is cell-based.

Each structure is given as a SMILES string. The source made the active and inactive calls. No cut-off for these calls is given here.

Chain of Adenosine receptor A2a (Homo sapiens, UniProt P29274) (P29274 whole entry): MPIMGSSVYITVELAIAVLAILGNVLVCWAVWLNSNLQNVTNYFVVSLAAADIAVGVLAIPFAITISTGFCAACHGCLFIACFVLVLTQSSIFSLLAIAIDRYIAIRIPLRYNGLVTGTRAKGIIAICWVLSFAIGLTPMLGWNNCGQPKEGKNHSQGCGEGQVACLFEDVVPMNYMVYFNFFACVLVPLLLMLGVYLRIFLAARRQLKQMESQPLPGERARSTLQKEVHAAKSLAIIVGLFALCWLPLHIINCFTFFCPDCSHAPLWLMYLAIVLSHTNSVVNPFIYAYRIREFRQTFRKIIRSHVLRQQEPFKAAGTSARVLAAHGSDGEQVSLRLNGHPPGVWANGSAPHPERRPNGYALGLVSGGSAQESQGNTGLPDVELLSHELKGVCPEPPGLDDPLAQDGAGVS
Chain of Adenosine receptor A2a (Rattus norvegicus, UniProt P30543) (P30543 whole entry): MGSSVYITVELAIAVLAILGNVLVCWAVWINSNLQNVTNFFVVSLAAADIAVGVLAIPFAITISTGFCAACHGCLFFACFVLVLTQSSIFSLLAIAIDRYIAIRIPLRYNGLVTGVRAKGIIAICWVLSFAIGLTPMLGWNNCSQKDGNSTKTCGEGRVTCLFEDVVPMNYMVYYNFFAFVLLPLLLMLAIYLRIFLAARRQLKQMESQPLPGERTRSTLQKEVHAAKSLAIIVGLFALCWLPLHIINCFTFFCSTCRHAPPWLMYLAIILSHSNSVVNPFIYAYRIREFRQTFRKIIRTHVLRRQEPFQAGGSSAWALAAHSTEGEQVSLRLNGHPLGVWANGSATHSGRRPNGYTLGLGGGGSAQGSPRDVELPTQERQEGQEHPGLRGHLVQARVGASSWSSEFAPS

As for `Cn1c(=O)c2c(nc3n2CCCN3CC2CC2)n(C)c1=O`, the result in data set [1], in data set [2], in data set [5], in data set [6], in data set [8] and in data set [9] was inactive. The outcome in data set [10], in data set [13], in data set [14] and in data set [16] was inactive. Moreover, the Ki in data set [3] is 980 nM; in data set [11], 2390 nM; in data set [15], above 10 µM; in [17] it was 7.13 µM; in data set [23], 417 nM. The inhibition in [4] is 1%. Further, the outcome in data set [7] and in [22] was Active. Besides, the Activity entry in [12] is given as “Non-toxic”; in data set [18] it was “Non-toxic”; in data set [20], “Non-toxic”; in data set [21], “Toxic”. Also, in data set [19], the Ratio Ki amounted to 2.

Values taken from ChEMBL document CHEMBL2150901, “Synthesis and biological activity of tricyclic cycloalkylimidazo-, pyrimido- and diazepinopurinediones” (Eur J Med Chem, 2011).
